Activity calls are given as the source filed them. The rule behind the calls is not given here.
Assays:
Format in all cases: functional, cell-based
[1] = biological target: T1, Parathyroid hormone/parathyroid hormone-related peptide receptor (Homo sapiens) (UniProt Q03431); test: Agonist activity at human PTH1 receptor expressed in human GP2.3 cells assessed as induction of cAMP after 12 to 20 mins by luciferase reporter gene assay relative to PTH(1 to 34 residues)-NH2
T1 sequence (whole entry): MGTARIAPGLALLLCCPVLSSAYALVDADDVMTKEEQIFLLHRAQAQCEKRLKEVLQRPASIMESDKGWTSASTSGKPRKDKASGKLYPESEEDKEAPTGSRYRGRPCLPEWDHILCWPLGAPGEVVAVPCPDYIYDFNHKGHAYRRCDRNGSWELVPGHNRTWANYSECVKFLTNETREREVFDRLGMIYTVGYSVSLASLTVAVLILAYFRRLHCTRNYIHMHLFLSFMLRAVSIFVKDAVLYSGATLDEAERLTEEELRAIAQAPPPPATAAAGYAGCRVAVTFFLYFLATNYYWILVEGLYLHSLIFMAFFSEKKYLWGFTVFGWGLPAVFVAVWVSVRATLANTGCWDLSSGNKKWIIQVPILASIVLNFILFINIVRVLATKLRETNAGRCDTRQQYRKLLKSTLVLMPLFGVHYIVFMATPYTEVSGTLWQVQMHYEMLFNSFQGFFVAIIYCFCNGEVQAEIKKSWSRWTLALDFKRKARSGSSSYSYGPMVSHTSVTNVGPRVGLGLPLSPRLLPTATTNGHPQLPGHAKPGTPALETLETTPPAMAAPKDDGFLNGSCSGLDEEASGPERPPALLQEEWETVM

[2] = biological target: T1, Parathyroid hormone/parathyroid hormone-related peptide receptor (Homo sapiens); test: Agonist activity at extracellular domain truncate human PTH1 receptor expressed in GD5 cells assessed as induction of cAMP after 12 to 20 mins by luciferase reporter gene assay
Method in brief: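 HEK293-derived lines stably expressing Glosensor cAMP reporter plus full-length human PTHR1 (GP2.3) or ECD-truncated PTHR1 (GD5). Confluent monolayers preincubated at room temperature in CO2-independent medium with 0.5 mM D-luciferin until baseline stable (30 min), then varied agonist concentrations added. Maximal luminescence (12−20 min) used for sigmoidal variable-slope fits.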

[3] = biological target: T2, Parathyroid hormone/parathyroid hormone-related peptide receptor (Homo sapiens, UniProt Q03431); test: Agonist activity at human PTH1 receptor expressed in human GP2.3 cells assessed as induction of cAMP after 12 to 20 mins by luciferase reporter gene assay
T2 sequence (Q03431 whole entry): T1 sequence (whole entry)

fold change (FC) [1]	Activity [2]	EC50 [3]	Compound
3.2	Active	–	CC[C@H](C)[C@H](NC(=O)[C@H](CCC(=O)O)NC(=O)[C@H](CO)NC(=O)C[C@@H](NC(=O)[C@@H](N)CO)C(C)C)C(=O)N[C@@H](CCC(N)=O)C(=O)N[C@@H](CC(C)C)C(=O)N[C@@H](CCSC)C(=O)N[C@@H](Cc1cnc[nH]1)C(=O)N[C@@H](CC(N)=O)C(=O)N[C@@H](CC(C)C)C(=O)NCC(=O)N[C@@H](CCCCN)C(=O)N[C@@H](Cc1cnc[nH]1)C(=O)N[C@@H](CC(C)C)C(=O)N[C@@H](CC(N)=O)C(=O)N[C@@H](CO)C(=O)N[C@@H](CCSC)C(=O)N[C@@H](CCC(=O)O)C(=O)N[C@@H](CCCNC(=N)N)C(=O)N[C@H](C(=O)N[C@@H](CCC(=O)O)C(=O)N[C@@H](Cc1c[nH]c2ccccc12)C(=O)N[C@@H](CC(C)C)C(=O)N[C@@H](CCCNC(=N)N)C(=O)N[C@@H](CCCCN)C(=O)N[C@@H](CCCCN)C(=O)N[C@@H](CC(C)C)C(=O)N[C@@H](CCC(N)=O)C(=O)N[C@@H](CC(=O)O)C(=O)N[C@H](C(=O)N[C@@H](Cc1cnc[nH]1)C(=O)N[C@@H](CC(N)=O)C(=O)N[C@@H](Cc1ccccc1)C(N)=O)C(C)C)C(C)C
–	Active	Not Active	CC[C@H](C)[C@H](NC(=O)[C@H]1CCC[C@@H]1NC(=O)[C@H](CO)NC(=O)[C@@H](NC(=O)[C@@H](N)CO)C(C)C)C(=O)N[C@@H](CCC(N)=O)C(=O)N[C@@H](CC(C)C)C(=O)N[C@@H](CCSC)C(=O)N[C@@H](Cc1cnc[nH]1)C(=O)N[C@@H](CC(N)=O)C(=O)N[C@@H](CC(C)C)C(=O)NCC(=O)N[C@@H](CCCCN)C(=O)N[C@@H](Cc1cnc[nH]1)C(=O)N[C@@H](CC(C)C)C(=O)N[C@@H](CC(N)=O)C(=O)N[C@@H](CO)C(=O)N[C@@H](CCSC)C(=O)N[C@@H](CCC(=O)O)C(=O)N[C@@H](CCCNC(=N)N)C(=O)N[C@H](C(=O)N[C@@H](CCC(=O)O)C(=O)N[C@@H](Cc1c[nH]c2ccccc12)C(=O)N[C@@H](CC(C)C)C(=O)N[C@@H](CCCNC(=N)N)C(=O)N[C@@H](CCCCN)C(=O)N[C@@H](CCCCN)C(=O)N[C@@H](CC(C)C)C(=O)N[C@@H](CCC(N)=O)C(=O)N[C@@H](CC(=O)O)C(=O)N[C@H](C(=O)N[C@@H](Cc1cnc[nH]1)C(=O)N[C@@H](CC(N)=O)C(=O)N[C@@H](Cc1ccccc1)C(N)=O)C(C)C)C(C)C
28	Active	–	CC[C@H](C)[C@@H](CC(=O)N[C@@H](CCC(N)=O)C(=O)N[C@@H](CC(C)C)C(=O)N[C@@H](CCSC)C(=O)N[C@@H](Cc1cnc[nH]1)C(=O)N[C@@H](CC(N)=O)C(=O)N[C@@H](CC(C)C)C(=O)NCC(=O)N[C@@H](CCCCN)C(=O)N[C@@H](Cc1cnc[nH]1)C(=O)N[C@@H](CC(C)C)C(=O)N[C@@H](CC(N)=O)C(=O)N[C@@H](CO)C(=O)N[C@@H](CCSC)C(=O)N[C@@H](CCC(=O)O)C(=O)N[C@@H](CCCNC(=N)N)C(=O)N[C@H](C(=O)N[C@@H](CCC(=O)O)C(=O)N[C@@H](Cc1c[nH]c2ccccc12)C(=O)N[C@@H](CC(C)C)C(=O)N[C@@H](CCCNC(=N)N)C(=O)N[C@@H](CCCCN)C(=O)N[C@@H](CCCCN)C(=O)N[C@@H](CC(C)C)C(=O)N[C@@H](CCC(N)=O)C(=O)N[C@@H](CC(=O)O)C(=O)N[C@H](C(=O)N[C@@H](Cc1cnc[nH]1)C(=O)N[C@@H](CC(N)=O)C(=O)N[C@@H](Cc1ccccc1)C(N)=O)C(C)C)C(C)C)NC(=O)[C@H](CCC(=O)O)NC(=O)[C@H](CO)NC(=O)[C@@H](NC(=O)[C@@H](N)CO)C(C)C
108	Active	–	CC[C@H](C)[C@H](NC(=O)C[C@@H](CCC(=O)O)NC(=O)[C@H](CO)NC(=O)[C@@H](NC(=O)[C@@H](N)CO)C(C)C)C(=O)N[C@@H](CCC(N)=O)C(=O)N[C@@H](CC(C)C)C(=O)N[C@@H](CCSC)C(=O)N[C@@H](Cc1cnc[nH]1)C(=O)N[C@@H](CC(N)=O)C(=O)N[C@@H](CC(C)C)C(=O)NCC(=O)N[C@@H](CCCCN)C(=O)N[C@@H](Cc1cnc[nH]1)C(=O)N[C@@H](CC(C)C)C(=O)N[C@@H](CC(N)=O)C(=O)N[C@@H](CO)C(=O)N[C@@H](CCSC)C(=O)N[C@@H](CCC(=O)O)C(=O)N[C@@H](CCCNC(=N)N)C(=O)N[C@H](C(=O)N[C@@H](CCC(=O)O)C(=O)N[C@@H](Cc1c[nH]c2ccccc12)C(=O)N[C@@H](CC(C)C)C(=O)N[C@@H](CCCNC(=N)N)C(=O)N[C@@H](CCCCN)C(=O)N[C@@H](CCCCN)C(=O)N[C@@H](CC(C)C)C(=O)N[C@@H](CCC(N)=O)C(=O)N[C@@H](CC(=O)O)C(=O)N[C@H](C(=O)N[C@@H](Cc1cnc[nH]1)C(=O)N[C@@H](CC(N)=O)C(=O)N[C@@H](Cc1ccccc1)C(N)=O)C(C)C)C(C)C
205	Active	–	CC[C@H](C)[C@H](NC(=O)[C@H](CCC(=O)O)NC(=O)[C@H](CO)NC(=O)[C@@H](NC(=O)[C@@H](N)CO)C(C)C)C(=O)N[C@@H](CCC(N)=O)C(=O)N[C@@H](CC(C)C)C(=O)N[C@@H](CCSC)CC(=O)N[C@@H](Cc1cnc[nH]1)C(=O)N[C@@H](CC(N)=O)C(=O)N[C@@H](CC(C)C)C(=O)NCC(=O)N[C@@H](CCCCN)C(=O)N[C@@H](Cc1cnc[nH]1)C(=O)N[C@@H](CC(C)C)C(=O)N[C@@H](CC(N)=O)C(=O)N[C@@H](CO)C(=O)N[C@@H](CCSC)C(=O)N[C@@H](CCC(=O)O)C(=O)N[C@@H](CCCNC(=N)N)C(=O)N[C@H](C(=O)N[C@@H](CCC(=O)O)C(=O)N[C@@H](Cc1c[nH]c2ccccc12)C(=O)N[C@@H](CC(C)C)C(=O)N[C@@H](CCCNC(=N)N)C(=O)N[C@@H](CCCCN)C(=O)N[C@@H](CCCCN)C(=O)N[C@@H](CC(C)C)C(=O)N[C@@H](CCC(N)=O)C(=O)N[C@@H](CC(=O)O)C(=O)N[C@H](C(=O)N[C@@H](Cc1cnc[nH]1)C(=O)N[C@@H](CC(N)=O)C(=O)N[C@@H](Cc1ccccc1)C(N)=O)C(C)C)C(C)C
160	Active	–	CC[C@H](C)[C@H](NC(=O)[C@H](CCC(=O)O)NC(=O)[C@H](CO)NC(=O)[C@@H](NC(=O)[C@@H](N)CO)C(C)C)C(=O)N[C@@H](CCC(N)=O)CC(=O)N[C@@H](CC(C)C)C(=O)N[C@@H](CCSC)C(=O)N[C@@H](Cc1cnc[nH]1)C(=O)N[C@@H](CC(N)=O)C(=O)N[C@@H](CC(C)C)C(=O)NCC(=O)N[C@@H](CCCCN)C(=O)N[C@@H](Cc1cnc[nH]1)C(=O)N[C@@H](CC(C)C)C(=O)N[C@@H](CC(N)=O)C(=O)N[C@@H](CO)C(=O)N[C@@H](CCSC)C(=O)N[C@@H](CCC(=O)O)C(=O)N[C@@H](CCCNC(=N)N)C(=O)N[C@H](C(=O)N[C@@H](CCC(=O)O)C(=O)N[C@@H](Cc1c[nH]c2ccccc12)C(=O)N[C@@H](CC(C)C)C(=O)N[C@@H](CCCNC(=N)N)C(=O)N[C@@H](CCCCN)C(=O)N[C@@H](CCCCN)C(=O)N[C@@H](CC(C)C)C(=O)N[C@@H](CCC(N)=O)C(=O)N[C@@H](CC(=O)O)C(=O)N[C@H](C(=O)N[C@@H](Cc1cnc[nH]1)C(=O)N[C@@H](CC(N)=O)C(=O)N[C@@H](Cc1ccccc1)C(N)=O)C(C)C)C(C)C
55	Active	–	CC[C@H](C)[C@H](NC(=O)[C@H](CCC(=O)O)NC(=O)C[C@H](CO)NC(=O)[C@@H](NC(=O)[C@@H](N)CO)C(C)C)C(=O)N[C@@H](CCC(N)=O)C(=O)N[C@@H](CC(C)C)C(=O)N[C@@H](CCSC)C(=O)N[C@@H](Cc1cnc[nH]1)C(=O)N[C@@H](CC(N)=O)C(=O)N[C@@H](CC(C)C)C(=O)NCC(=O)N[C@@H](CCCCN)C(=O)N[C@@H](Cc1cnc[nH]1)C(=O)N[C@@H](CC(C)C)C(=O)N[C@@H](CC(N)=O)C(=O)N[C@@H](CO)C(=O)N[C@@H](CCSC)C(=O)N[C@@H](CCC(=O)O)C(=O)N[C@@H](CCCNC(=N)N)C(=O)N[C@H](C(=O)N[C@@H](CCC(=O)O)C(=O)N[C@@H](Cc1c[nH]c2ccccc12)C(=O)N[C@@H](CC(C)C)C(=O)N[C@@H](CCCNC(=N)N)C(=O)N[C@@H](CCCCN)C(=O)N[C@@H](CCCCN)C(=O)N[C@@H](CC(C)C)C(=O)N[C@@H](CCC(N)=O)C(=O)N[C@@H](CC(=O)O)C(=O)N[C@H](C(=O)N[C@@H](Cc1cnc[nH]1)C(=O)N[C@@H](CC(N)=O)C(=O)N[C@@H](Cc1ccccc1)C(N)=O)C(C)C)C(C)C
